Screens from PubChem BioAssay.
APP 5'UTR act: activates APP 5'UTR luciferase reporter; SH-SY5Y APP 5'UTR luciferase reporter, luminescence; zero percent = DMSO vehicle wells; activation, % at 2 µM; hit rate 1% among 190,000;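 active = activation above a set limit, based on mean plus 3 SD of controls, cut at about 140% in these data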
STAT3 activator: STAT3 signaling activation | hit rate 0.91% among 190,000 | AID 871 | activation (% of control), % at 5.6 µM | U3A cells, IL-6 STAT3-luciferase reporter, luminescence; 100% = signal with IL-6 EC80 alone;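 active = activation above the screen-wide mean of compound activation plus 3 SD, cut at about 130% in these data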;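 note: 0% = background luminescence of wells with medium and substrate only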
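Assay system – human STAT1-deficient U3A cells with stable STAT3-luciferase reporter · Also added – IL-6 (33 ng/mL) · Schedule – compound 1 h, then IL-6 6 h at 37 °C · Technique – reporter luminescence signal · Evaluation – % activation versus median of IL-6-stimulated wells · Benchmarks – IL-6-only wells as 100% reference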
NF-kB neuron act: NF-kB expression increase, human neuronal cells | NF-kB reporter expression; active compounds read high | fold change at 12.5 µM | hit rate 1.6% among 190,000 | AID 1239; in the data active = fold change above about 3.3
STAT1 act: activators of IFN-gamma induced STAT1 signaling | activation (% of control), % at 5.5 µM | hit rate 2.6% among 200,000 | AID 932 | NIH 3T3 STAT1-luciferase reporter, luminescence; 100% = IFN-gamma alone, no compound;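 active = activation above the screen-wide mean activation plus 3 SD, cut at about 130% in these data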;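 note: raw ratio to IFN-gamma control signal so 100% means no change and 0% no light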
STAT1 blocker: inhibitors of IFN-gamma induced STAT1 signaling; inhibition, % at 5.5 µM; NIH 3T3 STAT1-luciferase reporter, luminescence; AID 920; hit rate 0.35% among 200,000;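 active = inhibition above a set limit, the mean inhibition across all tested compounds plus 3 SD, cut at about 34% in these data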;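 note: 0% = IFN-gamma with DMSO and 100% = IFN-gamma with 300 µM nifuroxazide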
STAT3 inh-1: STAT3 signaling inhibition; U3A cells, IL-6 STAT3-luciferase reporter, luminescence; host cell line lacks STAT1; inhibition, % at 5.5 µM; hit rate 0.89% among 190,000;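 active = inhibition above the mean inhibition across all screened compounds plus 3 SD, cut at about 44% in these data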;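 note: 0% = DMSO only wells and 100% = 100 µM nifuroxazide control wells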
STAT3 inh-2: STAT3 inhibition, confirmation assay. shares compounds with STAT3 inh-1. U3A cells, IL-6 STAT3 luciferase reporter, luminescence; cell line lacks STAT1. inhibition, % at 5.7 µM. hit rate 45% among 1,200. AID 1265;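 active = inhibition above the hit cutoff computed for the primary STAT3 screen, cut at about 44% in these data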;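 note: 0% = IL-6 plus DMSO and 100% = IL-6 plus nifuroxazide control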
NFkB inh STAT3ct: inhibits NF-kappaB, counter-screen to STAT3 inhibitors | shares compounds with STAT3 inh-1 | hit rate 36% among 1,200 | HEK293T NF-kB luciferase reporter, TNF-alpha induced | inhibition, % at 5.7 µM;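 active = inhibition above the mean of solvent-only control wells plus 3 SD, cutoff set per campaign, cut at about 13% in these data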;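 note: 0% = TNF-alpha with DMSO and 100% = TNF-alpha with MG high control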
STAT1 inh STAT3c: counter-screen for STAT3 inhibitors: STAT1 inhibition; shares compounds with STAT3 inh-1; NIH 3T3 STAT1-luciferase reporter, IFN-gamma induced, luminescence; inhibition, % at 5.7 µM; hit rate 27% among 1,200; AID 1317;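 active = inhibition above the mean plus 3 SD of solvent-only control wells, limit set per screening run, cut at about 16% in these data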;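 note: 0% = DMSO with IFN-gamma and 100% = nifuroxazide control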
Active calls of the source: *; . = no result shown. Only some compounds are listed: those with a hit (about 4.9% of all), similar ones and a draw of the others.

SMILES	APP 5'UTR act	STAT3 activator	NF-kB neuron act	STAT1 act	STAT1 blocker	STAT3 inh-1	STAT3 inh-2	NFkB inh STAT3ct	STAT1 inh STAT3c
Cc1ccc(-c2nc(-c3ccccc3)no2)cc1	132.3	54.5	10.5*	147.5*	-34.7	55.1*	39.8	4.6	-48.6
C=C(C)CSc1nc2ncccc2[nH]1	-4.6	101.0	1.17	104.7	-5.1	3.2	.	.	.
CC(C)CCN1CCN(CC(c2ccccc2)c2ccccc2)CC1CCO (stereo not drawn)	4.8	98.9	1.1	100.9	-2.9	3.6	.	.	.
Cc1cc[n+](-c2ccccc2)c2ccccc12	13.2	94.6	1.18	80.3	19.4	8.5	.	.	.
C=CCn1c(C)cc(C2=NNC(=NC(C)(C)C)SC2)c1C	127.6	51.9	0.37	107.8	-8.6	57.6*	45.5*	28.0*	-13.3
c1ccc(-c2nnc(NC3=NCCC3)o2)cc1	122.0	66.6	0.97	116.4	-21.7	44.1*	3.7	-26.7	-60.2
CCOC(=O)N1CCN(C(=O)c2cn(C)c3ccc(S(=O)(=O)N4CCC(C)CC4)cc3c2=O)CC1	-7.0	100.3	1.22	98.2	2.1	8.1	.	.	.
COc1cc(S(=O)(=O)NCC2CCCO2)ccc1Br (stereo not drawn)	-3.9	97.6	0.86	89.8	11.1	3.0	.	.	.
CCCCN(CC)CCCNC(=S)Nc1ccc2nc3n(c(=O)c2c1)CCCCC3	-11.4	97.4	1.23	99.8	0.3	1.6	.	.	.
COc1cc(Cl)cc(/C=N/NC(N)=O)c1O	-8.9	98.0	1.17	104.0	-6.2	12.5	.	.	.
COc1nc(-c2ccc(Cl)cc2)ccc1-c1noc(-c2ccco2)n1	0.9	98.1	1.28	101.9	-3.5	3.4	.	.	.
Cc1ccc(C(=O)CSc2cnc3ccccc3n2)cc1C	154.3*	56.4	1	117.6	-20.0	54.2*	-29.8	-19.2	-43.9
COC(=O)c1nn(-c2ccc3c(c2)OCO3)cc1O	63.8	87.1	1.92	102.5	-2.8	18.8	.	.	.
CC(C)(CCl)C(=O)Nc1ccnc(-c2ccncc2)n1	-12.9	97.2	0.89	105.0	-5.7	7.4	.	.	.
CN(CCC#N)c1ccc(/C=C(\C#N)c2ccccn2)cc1	179.9*	58.3	2.92	140.7*	-45.7	49.4*	23.2	-6.9	-88.1
CC(C)(C)NC(=O)COC(=O)c1snc(C(=O)NC2CCCCC2)c1N	2.0	36.0	0.9	100.5	-0.5	76.4*	72.1*	22.2*	1.3
O=C(/C=C/Nc1ccccc1)c1ccccc1	172.1*	46.0	9.06*	69.5	33.1	67.3*	35.6	-4.7	-56.6
CC(=O)N1CCc2cc(C(=O)CN3CCN(c4cccc(Cl)c4)CC3)ccc21	5.4	68.2	0.78	95.7	4.8	45.1*	17.4	-7.6	-14.1
O=C(Nc1cc2c(ccc3ccccc32)oc1=O)C1CCCCC1	1.7	127.7	1.09	96.3	4.2	-29.0	.	.	.
Cc1cc(C(=O)CN2C(=O)NC(C)(c3ccccc3)C2=O)c(C)n1CC1CCCO1 (stereo not drawn)	7.4	96.6	0.64	94.3	6.3	3.4	.	.	.
CCCCOc1ccc(C(=S)N2CCC(C(N)=O)CC2)cc1	73.7	109.7	0.98	124.0	-29.2	-10.7	.	.	.
Cc1cc(C(=O)CSc2nnc(N)s2)c(C)n1Cc1ccco1	234.9*	62.7	4.09*	84.5	15.6	46.3*	7.0	-9.5	-68.7
CCCCCCCCn1c2c(c(=N)c3ccccc31)CCC2	9.7	29.2	1.4	71.9	29.9	84.8*	87.8*	29.9*	31.0*
Cc1nc2ccccc2cc1OCc1ccccc1	5.2	48.6	1.24	82.9	19.0	69.4*	50.2*	8.0	3.3
CCOc1nc2c(c(=O)n(C)c(=O)n2C)n1Cc1ccccc1Cl	15.8	64.9	0.86	84.1	17.4	46.0*	27.4	7.1	15.2
SMILES	APP 5'UTR act	STAT3 activator	NF-kB neuron act	STAT1 act	STAT1 blocker	STAT3 inh-1	STAT3 inh-2	NFkB inh STAT3ct	STAT1 inh STAT3c
Cc1ccc(C(=S)N2CCN(Cc3ccccc3)CC2)s1	10.6	101.0	1.15	97.3	2.5	6.4	.	.	.
COc1ccc(C2=NN(C)C(=NCc3ccccc3)SC2)cc1	-6.4	85.2	1.25	102.7	-3.0	21.9	.	.	.
CC(C)Nc1ncnc2c1cnn2-c1ccc(Cl)cc1	154.6*	54.5	1.12	92.7	5.1	55.3*	16.3	-31.4	-186.3
Cc1ccc(NC(=S)NCCN2CCOCC2)cc1F	-9.9	99.3	1.27	104.5	-6.8	3.1	.	.	.
CCOc1ccc2nc(NC(=O)Cc3cccs3)sc2c1	46.5	107.8	2.16	128.9*	-31.4	-2.9	.	.	.
CCOc1ccc(OCc2cccc(C(=O)N3CCCC3)c2)cc1	117.1	57.1	2.26	68.2	41.8*	53.0*	17.1	17.2*	5.0
CC(=O)Oc1ccc(C(=O)NCCc2ccccc2)cc1	127.1	70.9	2.85	103.5	-4.2	37.6	.	.	.
CCCn1ncc(CN2CCN(Cc3ccsc3)C(CCO)C2)c1C (stereo not drawn)	-13.6	95.4	0.93	95.3	3.6	9.6	.	.	.
O=C(O)[C@@H]1CCCC[C@@H]1C(=O)N1CCc2ccccc2C1CN1C(=O)c2ccccc2C1=O (stereo partly drawn)	-19.9	54.4	0.92	78.1	23.9	58.6*	52.8*	19.3*	22.5*
Brc1cccc(-c2nc(-c3ccncc3)no2)c1	36.5	94.0	1.79	117.8	-18.4	13.2	.	.	.
Oc1ccc(-c2nnc(-c3ccc(O)cc3)nn2)cc1	118.7	59.8	6.09*	95.2	5.2	51.2*	61.8*	11.2	5.4
COc1cc(C)c(Br)cc1S(=O)(=O)NCc1ccncc1	8.7	50.7	0.84	76.0	26.2	61.0*	58.1*	20.0*	18.3*
Brc1ccc(/C=C/C=N/Nc2nc3ccccc3s2)cc1	8.1	112.8	1.34	120.8	-23.2	-7.0	.	.	.
CN(C)c1ccc(/C=N/NC(=O)c2ccccc2Cl)cc1	-9.3	104.2	2.13	127.2	-30.0	-1.0	.	.	.
CCCCC[n+]1cccc2c3ccccc3ccc21	-16.2	42.4	0.96	70.1	30.9	72.6*	66.4*	20.6*	24.3*
O=C(Nc1ccc2c(c1)OCCO2)c1cc2ccccc2o1	224.9*	47.3	9.25*	82.2	18.7	65.5*	21.0	-26.0	-114.1
O=C(c1ccc(Cl)cc1)c1cnc(-c2ccccc2)s1	7.7	89.4	1.33	102.5	-2.8	15.0	.	.	.
